Active and inactive are the calls of the source. No cut-off for these calls is given here.
Legend:
[1] = system: U-937; test: Induction of apoptosis in human U937 cells at 5 uM after 45 hrs by flow cytometry; type: functional, cell-based
In short: (§1)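 Apoptosis was taken as the pre-G1 peak after propidium iodide staining in hypotonic citrate/Triton buffer (30 min, dark) and flow cytometry. Triplicate experiments.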

[2] = system: U-937; test: Induction of apoptosis in human U937 cells at 50 uM after 45 hrs by flow cytometry; type: functional, cell-based; in short: as §1
[3] = system: MOLT-4; test: Antiproliferative activity against human MOLT4 cells at 100 uM by MTT assay; type: functional, cell-based; conditions: TDE = time-dependent effect
In short: (§2)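 Cells exposed to compound for 24, 48 and 72 h; growth inhibition read by MTT and expressed as percentage antiproliferative activity.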

[4] = system: MOLT-4; test: Antiproliferative activity against human MOLT4 cells at 25 uM after 24 to 72 hrs by MTT assay; type: functional, cell-based; in short: as §2
[5] = Cytotoxicity against human 30PT cells at 50 uM after 72 hrs by celltiter-glo luminescent assay; type: functional
In short: (§3)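 Patient-derived CSC spheroids were dissociated, plated at 2000–3000 viable cells, and held 24 h at 37 °C in 5% CO2. They were then treated 72 h with eight 1:3 serial dilutions (0.023–50 μM), with 0.1% DMSO as control, in triplicate. Viability was read by CellTiter-Glo luminescence relative to DMSO, and CC50 was obtained by 4-parameter logistic fit (mean of three experiments).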

[6] = Cytotoxicity against human CRO cells at 50 uM after 72 hrs by celltiter-glo luminescent assay; type: functional; in short: as §3
[7] = system: MOLT-4; test: Antiproliferative activity against human MOLT4 cells at 100 uM after 24 to 72 hrs by MTT assay; type: functional, cell-based; in short: as §2
[8] = (§4) Cytotoxicity against human CRC 1.1 cells at 50 uM after 72 hrs by celltiter-glo luminescent assay; type: functional; in short: as §3
[9] = Cytotoxicity against human 30P cells at 50 uM after 72 hrs by celltiter-glo luminescent assay; type: functional; in short: as §3
[10] = Cytotoxicity against human 30PT cells after 72 hrs by celltiter-glo luminescent assay; type: functional; in short: as §3
[11] = system: RKO; test: Antiproliferative activity against human RKO cells at 50 uM after 24 to 72 hrs by MTT assay; type: functional, cell-based; in short: as §2
[12] = Cytotoxicity against human CRO cells after 72 hrs by celltiter-glo luminescent assay; type: functional; in short: as §3
[13] = system: MOLT-4; test: Antiproliferative activity against human MOLT4 cells at 50 uM after 24 to 72 hrs by MTT assay; type: functional, cell-based; in short: as §2
[14] = system: MDA-MB-231; test: Antiproliferative activity against human MDA-MB-231 cells at 50 uM after 24 to 72 hrs by MTT assay; type: functional, cell-based; in short: as §2
[15] = Cytotoxicity against human CRC 1.1 cells after 72 hrs by celltiter-glo luminescent assay; type: functional; in short: as §3
[16] = Cytotoxicity against human 30P cells after 72 hrs by celltiter-glo luminescent assay; type: functional; in short: as §3
[17] = system: U-937; test: Cell cycle arrest in human U937 cells assessed as accumulation at S phase at 25 uM after 40 hrs by flow cytometry; type: functional, cell-based
[18] = target: T1, NAD-dependent protein deacetylase sirtuin-1 (Homo sapiens) (UniProt Q96EB6); test: Inhibition of human N-terminal GST-tagged SIRT1 expressed in Escherichia coli using Arg-His- Lys-Lys(Ac) as substrate after 1 hr by Fluor de Lys fluorescence based assay
T1 sequence (whole entry): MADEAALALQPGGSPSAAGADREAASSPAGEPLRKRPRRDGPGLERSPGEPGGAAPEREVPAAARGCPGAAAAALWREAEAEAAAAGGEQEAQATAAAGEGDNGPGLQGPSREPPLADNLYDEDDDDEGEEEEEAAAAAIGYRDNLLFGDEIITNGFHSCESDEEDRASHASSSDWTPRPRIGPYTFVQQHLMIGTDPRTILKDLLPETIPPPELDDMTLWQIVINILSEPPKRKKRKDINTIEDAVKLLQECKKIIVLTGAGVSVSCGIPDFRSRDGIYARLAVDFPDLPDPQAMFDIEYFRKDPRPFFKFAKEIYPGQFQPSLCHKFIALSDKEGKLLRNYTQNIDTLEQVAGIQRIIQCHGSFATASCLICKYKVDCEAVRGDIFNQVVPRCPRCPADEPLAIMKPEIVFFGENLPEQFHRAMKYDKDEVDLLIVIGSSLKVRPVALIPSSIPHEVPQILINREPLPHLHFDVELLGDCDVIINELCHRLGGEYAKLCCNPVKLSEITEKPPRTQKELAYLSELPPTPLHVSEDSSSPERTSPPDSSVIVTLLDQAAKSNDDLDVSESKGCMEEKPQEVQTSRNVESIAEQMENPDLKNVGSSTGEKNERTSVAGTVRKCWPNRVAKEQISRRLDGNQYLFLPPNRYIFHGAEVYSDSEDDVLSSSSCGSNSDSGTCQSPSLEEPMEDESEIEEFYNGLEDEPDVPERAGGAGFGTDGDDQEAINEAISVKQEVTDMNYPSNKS
In short: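 Recombinant full-length human sirtuin expressed in E. coli was incubated 1 h at 37 °C with p53-derived AMC-conjugated acetyl-peptide (SIRT1: Arg-His-Lys-Lys(Ac); SIRT2: Gln-Pro-Lys-Lys(Ac); […]) and NAD+ ([…]). The reaction was stopped and developed with developer containing 2 mM nicotinamide, and fluorescence read at ex 360/em 460 nm. Compound fluorescence was subtracted using an enzyme-free counter assay. Triplicate.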

[19] = system: U-937; test: Induction of apoptosis in human U937 cells after 45 hrs by flow cytometry; type: functional; parameters: concentration or dose not given beside the values; in short: as §1
[20] = system: U-937; test: Cell cycle arrest in human U937 cells assessed as accumulation at G1 phase at 25 uM after 40 hrs by flow cytometry; type: functional, cell-based
[21] = system: U-937; test: Granulocytic differentiation in human U937 cells assessed as increase of CD11c cells at 25 uM after 40 hrs by FACS analysis relative to control; type: functional
In short: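 U937 cells treated 40 h at 25 μM, then stained with PE-conjugated anti-CD11c (PE mouse IgG1 as isotype control) for 30 min at 4 °C in the dark. Cells were washed in PBS and taken up in PBS with 0.25 μg/mL propidium iodide. Differentiation = CD11c-positive cells minus PI-positive dead cells, by FACS.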

[22] = organism: Homo sapiens; test: as §4; type: functional; in short: as §3
[23] = system: U-937; test: Cell cycle arrest in human U937 cells at 25 uM after 40 hrs by flow cytometry; type: functional, cell-based
[24] = in the assay text read “after 40 hrs” for “after 45 hrs”

Row | SMILES | Activity [1] | Activity [2] | Activity [3] | Activity [4] | Activity [7] | inhibition [18] | Activity [19, 24] [%] | other results
1 | CC(C[S+]([O-])c1ccccc1/N=C/c1c(O)ccc2ccccc12)c1ccccc1 (stereo unspecified) | inactive | Active | tde | Active | Active |  |  | inhibition at 50 µM [5]: 39%; inhibition at 50 µM [6]: 33%; inhibition at 50 µM [8]: 46%; inhibition at 50 µM [9]: 42%
2 | CC(NS(=O)(=O)c1ccc(/N=C/c2c(O)ccc3ccccc23)cc1)c1ccccc1 (stereo unspecified) | inactive | Active |  |  | Active |  |  | 
3 | CC(CSc1cccc(/N=C/c2c(O)ccc3ccccc23)c1)c1ccccc1 (stereo unspecified) | inactive | Active |  | Active |  |  |  | CC50 [10]: 15.6 µM; Activity [11]: Active; CC50 [12]: 14.5 µM; Activity [13]: Active; Activity [14]: Active; CC50 [15]: 20 µM; CC50 [16]: 15.5 µM
4 | CC(NS(=O)(=O)c1cccc(/N=C/c2c(O)ccc3ccccc23)c1)c1ccccc1 (stereo unspecified) | inactive | Active |  |  |  |  |  | Activity [17]: Active
5 | CC(C[S+]([O-])c1ccc(/N=C/c2c(O)ccc3ccccc23)cc1)c1ccccc1 (stereo unspecified) | inactive | Active | tde |  | Active |  |  | 
6 | CC(NC(=O)c1cccc(/N=C/c2c(O)ccc3ccccc23)c1)c1ccccc1 (stereo unspecified) | inactive | Active |  |  |  | Active | 47 | Activity [20]: Active
7 | CC(NC(=O)c1ccccc1/N=C/c1c(O)ccc2ccccc12)c1ccccc1 (stereo unspecified) [SIRTINOL] | inactive | Active |  |  |  | Active | 47 | 
8 | CC(CSc1ccccc1/N=C/c1c(O)ccc2ccccc12)c1ccccc1 (stereo unspecified) | inactive | Active |  | Active |  |  |  | 
9 | NC(=O)C1CCCc2c1[nH]c1ccc(Cl)cc21 (stereo unspecified) |  |  |  |  |  |  |  | Activity [21]: inactive; Activity ([19]; in the assay text read “40 hrs” for “45 hrs”): inactive; inhibition at 50 µM [5]: 20%; inhibition at 50 µM [6]: 20%; inhibition [22]: inactive; inhibition at 50 µM [9]: 10%; Activity [23]: inactive
10 | CC(NC(=O)c1ccc(/N=C/c2c(O)ccc3ccccc23)cc1)c1ccccc1 (stereo unspecified) | inactive | Active | tde | Active | Active | Active | 47 | Activity [20]: Active

Reference: ChEMBL document CHEMBL2177084, “Discovery of salermide-related sirtuin inhibitors: binding mode studies and antiproliferative effects in cancer cells including cancer stem cells” (J Med Chem, 2012)
